Paper PMC7985749 (CNS Drugs, 2021)

How the values were obtained:
Format in all cases: in vivo, human
[1] = Plasma pharmacokinetics, multiple ascending dose; settings: for Tmax / AUC(0-t) / Cmax / half-life: human, plasma, oral; for AUC(0-t) / Cmax / half-life: mean (CV %); for half-life: t½, 5 days
[2] = Neuropsychological assessments; settings: SAD, MAD, or CSF cohorts
Summary of the method: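 Tests were VAS, LSEQ, WCST and Sternberg, run within the neurological evaluation. The trial was single-centre, randomized, double-blind and placebo-controlled in healthy volunteers. Dosing was oral: single doses of 0.2–4 mg (young males), 5 daily doses of 0.2–4 mg/day (young males and females), or 2.5 mg/day for 5 days (older adults). Assessments followed the scheduled timepoints.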

[3] = Plasma pharmacokinetics, single ascending dose; settings: for Tmax / half-life / AUC(0-inf) / AUC(0-t) / Cmax / Vd/F: human, plasma

In the case of `Nc1nnc(CN[C@@H]2C[C@H]2c2ccc(OCc3ccccc3)cc2)o1` [vafidemstat], the “Pharmacokinetic profiles, young versus older adult populations” value ([1]; 2.5 mg/day) is reported as “did not differ significantly”, the Tmax ([1]; both, 0.2 mg/day) is reported as 5.1 h and the AUC(0-t) ([1]; both, 0.2 mg/day, AUC0–t (D1), MAD 0.2 mg/day, day 1, young) is reported as 18.7 ng·h/mL. The AUC(0-t) ([1]; both, 0.2 mg/day, AUC0–t,ss (D5), MAD 0.2 mg/day, day 5, young) was 37.7 ng·h/mL, the Cmax ([1]; both, 0.2 mg/day, Cmax (D1), MAD 0.2 mg/day, day 1, young) was 1.28 ng/mL and the Cmax ([1]; both, 0.2 mg/day, Cmax,ss (D5), MAD 0.2 mg/day, day 5, young) was 2.32 ng/mL. The half-life ([1]; both, 0.2 mg/day, MAD 0.2 mg/day, young) was 22 h, the Tmax ([1]; both, 0.6 mg/day) was 2.25 h and the AUC(0-t) ([1]; both, 0.6 mg/day, AUC0–t (D1), MAD 0.6 mg/day, day 1, young) was 50.6 ng·h/mL. For the same molecule, the AUC(0-t) ([1]; both, 0.6 mg/day, AUC0–t,ss (D5), MAD 0.6 mg/day, day 5, young) was 114 ng·h/mL, the Cmax ([1]; both, 0.6 mg/day, Cmax (D1), MAD 0.6 mg/day, day 1, young) was 3.69 ng/mL and the Cmax ([1]; both, 0.6 mg/day, Cmax,ss (D5), MAD 0.6 mg/day, day 5, young) was 7.65 ng/mL. The half-life ([1]; both, 0.6 mg/day, MAD 0.6 mg/day, young) was 22 h, the Tmax ([1]; both, 1 mg/day) was 1.83 h and the Tmax ([1]; both, 1.5 mg/day) was 1.17 h. The AUC(0-t) ([1]; both, 1.5 mg/day, AUC0–t (D1), MAD 1.5 mg/day, day 1, young) was 138 ng·h/mL, the AUC(0-t) ([1]; both, 1.5 mg/day, AUC0–t,ss (D5), MAD 1.5 mg/day, day 5, young) was 299 ng·h/mL and the Cmax ([1]; both, 1.5 mg/day, Cmax (D1), MAD 1.5 mg/day, day 1, young) was 11.3 ng/mL. It also gave a Cmax ([1]; both, 1.5 mg/day, Cmax,ss (D5), MAD 1.5 mg/day, day 5, young) of 23.6 ng/mL, a half-life ([1]; both, 1.5 mg/day, MAD 1.5 mg/day, young) of 22 h and a Tmax ([1]; both, 2.5 mg/day) of 2.17 h. For the same molecule, the AUC(0-t) ([1]; both, 2.5 mg/day, AUC0–t (D1), MAD 2.5 mg/day, day 1, young) was 292 ng·h/mL, the AUC(0-t) ([1]; both, 2.5 mg/day, AUC0–t,ss (D5), MAD 2.5 mg/day, day 5, young) was 634 ng·h/mL and the AUC(0-t) ([1]; both, 2.5 mg/day, AUC0–t,ss (D5), MAD older adult 2.5 mg/day, day 5) was 442 ng·h/mL. It also gave a Cmax ([1]; both, 2.5 mg/day, Cmax (D1), MAD 2.5 mg/day, day 1, young) of 26.6 ng/mL, a Cmax ([1]; both, 2.5 mg/day, Cmax,ss (D5), MAD 2.5 mg/day, day 5, young) of 49.9 ng/mL and a half-life ([1]; both, 2.5 mg/day, MAD 2.5 mg/day, young) of 22 h. It also gave a half-life ([1]; both, 2.5 mg/day, MAD older adult 2.5 mg/day) of 23 h, a Tmax ([1]; both, 4 mg/day) of 1.33 h and an AUC(0-t) ([1]; both, 4 mg/day, AUC0–t (D1), MAD 4.0 mg/day, day 1, young) of 564 ng·h/mL. It also gave an AUC(0-t) ([1]; both, 4 mg/day, AUC0–t,ss (D5), MAD 4.0 mg/day, day 5, young) of 994 ng·h/mL, a Cmax ([1]; both, 4 mg/day, Cmax (D1), MAD 4.0 mg/day, day 1, young) of 56 ng/mL and a Cmax ([1]; both, 4 mg/day, Cmax,ss (D5), MAD 4.0 mg/day, day 5, young) of 110 ng/mL. The half-life ([1]; both, 4 mg/day, MAD 4.0 mg/day, young) was 20 h, the Tmax ([1]; 2.5 mg/day) was 2.33 h and the AUC(0-t) ([1]; 2.5 mg/day, AUC0–t (D1), MAD older adult 2.5 mg/day, day 1) was 258 ng·h/mL. For the same molecule, the Cmax ([1]; 2.5 mg/day, Cmax (D1), MAD older adult 2.5 mg/day, day 1) was 24.3 ng/mL, the Cmax ([1]; 2.5 mg/day, Cmax,ss (D5), MAD older adult 2.5 mg/day, day 5) was 41 ng/mL and the “Sleeping or awakening patterns (LSEQ)” value [2] was “did not disrupt sleeping or awakening patterns”. For the same molecule, the “Somnolence and potential for abuse (VAS)” value [2] was “did not provoke somnolence or reveal a potential for abuse”, the “WCST or Sternberg test” value ([2]; any dose level or parameter) was “No significant differences” and the “Variability, overall coefficient of variation” value ([3]; SAD and MAD cohorts, plasma PK) was ≤ 30%. The Tmax ([3]; both, oral) was 0.5 to 2 h, the half-life ([3]; both, oral) was 20 to 30 h and the AUC(0-inf) ([3]; male, po, 0.2 mg) was 30.9 ng·h/mL. The AUC(0-t) ([3]; male, po, 0.2 mg) was 28 ng·h/mL, the Cmax ([3]; male, po, 0.2 mg) was 1.11 ng/mL and the Tmax ([3]; male, po, 0.2 mg) was 2.75 h. For the same molecule, the Vd/F ([3]; male, po, 0.2 mg) was 260 L, the half-life ([3]; male, po, 0.2 mg) was 28 h and the AUC(0-inf) ([3]; male, po, 0.6 mg) was 90.7 ng·h/mL. The AUC(0-t) ([3]; male, po, 0.6 mg) was 83.3 ng·h/mL, the Cmax ([3]; male, po, 0.6 mg) was 3.21 ng/mL and the Tmax ([3]; male, po, 0.6 mg) was 1.83 h. The Vd/F ([3]; male, po, 0.6 mg) was 256 L, the half-life ([3]; male, po, 0.6 mg) was 27 h and the AUC(0-inf) ([3]; male, po, 1.5 mg) was 428 ng·h/mL. It also gave an AUC(0-t) ([3]; male, po, 1.5 mg) of 297 ng·h/mL, a Cmax ([3]; male, po, 1.5 mg) of 11.9 ng/mL and a Tmax ([3]; male, po, 1.5 mg) of 0.92 h. The Vd/F ([3]; male, po, 1.5 mg) was 213 L and the half-life ([3]; male, po, 1.5 mg) was 41 h.
